# High-throughput results from PubChem.
# A selection: hits, their analogues and other compounds. The true share with any hit is near 2.3%.
# TRPC6 activator – mouse TRPC6 channel activators, primary screen, cell-based, HEK293, membrane potential dye; Short transient receptor potential channel 6 (Mus musculus), Q61143; HEK293-TRPC6 membrane potential dye fluorescence; active compounds read high; B-score at 10 µM; 310,000 tested, 0.13% active;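 active means B-score of the integrated fluorescence ratio above library mean plus 3 SD, and starting fluorescence ratio within library mean plus 5 SD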;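 further: higher score means more depolarization so channel activation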
# TRPC4 block – inhibitors of mouse TRPC4 channel, primary screen, Fluo4 calcium, HEK293 TRPC4beta/mu-opioid cells | Short transient receptor potential channel 4 (Mus musculus), Q9QUQ5 | DAMGO-evoked Fluo4 calcium flux; active compounds read low | B-score at 10 µM | 300,000 tested, 0.39% active | AID 2247, 2010;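 active means B-score over 3 SD under the library average, no early fluorescence shift, positive overall ratio signal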
#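 Assay system: HEK293 cells with stable TRPC4beta plus mu-opioid receptor expression; Probe or stimulus: DAMGO in two steps, submaximal then maximal; Dosing: single-point compound dosing; Measured by: Fluo4 calcium-dye fluorescence, kinetic read; Read-out basis: B score from integrated Fluo4 fluorescence ratio.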
# TRPC4 agonist – activators of mouse TRPC4 channel, primary screen, Fluo4 calcium, HEK293 TRPC4beta/mu-opioid cells | Short transient receptor potential channel 4 (Mus musculus), Q9QUQ5 | Fluo4 calcium fluorescence; active compounds read high | B-score at 10 µM | 310,000 tested, 0.49% active;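 active means B-score above 5 SD of library B-scores, and initial fluorescence ratio not above library mean plus 5 SD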;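 further: positive B-score marks a calcium rise read as TRPC4 activation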
#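 Technique: kinetic Fluo4 calcium fluorescence; Test system: TRPC4beta and mu-opioid receptor HEK293 stable cells; Measure: B-scored integrated calcium fluorescence ratio; Benchmarks: low control buffer alone, high control maximal DAMGO; Schedule: 45 min room-temperature Fluo4 loading, 110 s read.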
# TRPC4 potent – positive allosteric modulators of TRPC4, primary screen, cell-based, mouse TRPC4beta, HEK293 mu-opioid, Fluo-4 calcium | DAMGO EC20, Fluo-4 Ca2+ flux; active compounds read high | B-score at 10 µM | 310,000 tested, 0.42% active | Short transient receptor potential channel 4 (Mus musculus), Q9QUQ5;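 active means B-score of calcium response area above 5 SD of library B-scores, with initial fluorescence ratio within 5 SD of library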;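 further: B-score of integrated fluorescence ratio over time as area under calcium response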
# TRPC6 inhibitor – mouse TRPC6 channel inhibitors, primary screen, cell-based, HEK293, membrane potential dye | Short transient receptor potential channel 6 (Mus musculus), Q61143 | ACh-evoked depolarization; active compounds read low | B-score at 10 µM | 310,000 tested, 1.1% active | AID 2553, 2010;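 active means B-score under library mean minus 3 SD, initial fluorescence not abnormally high, positive integrated signal ratio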;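 further: B-score derived from integrated fluorescence ratio over the kinetic read; more negative B-score means stronger inhibition of depolarization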
# Active calls of the source: *; i = inactive; . = not tested or not shown.
SMILES,TRPC6 activator,TRPC4 block,TRPC4 agonist,TRPC4 potent,TRPC6 inhibitor
CC1CCCN(CCCN2C(=O)C3C(C(=O)Nc4ccc(Cl)cc4)C4C=CC3(O4)C2C(=O)NC2CCCCC2)C1 (stereo not given),i,-6*,i,i,i
Cc1ccccc1OCC(=O)NNC(=S)NC(=O)c1ccco1,i,i,88*,i,i
CN(C)CCOC(=O)c1sc2ccccc2c1Cl,i,i,92*,i,i
Cc1ccc(C(C2=C(O)CC(C)(C)CC2=O)C2C(=O)CC(C)(C)CC2=O)s1 (stereo not given),i,i,i,i,i
Nc1sc(-c2ccccc2)n[n+]1Cc1cccc2cccnc12,i,i,58*,i,i
CC(C)[C@@H](CSc1ccccc1)N1CCN(Cc2ccccc2)CCC1=O,i,i,i,i,i
CCOc1cc(N2CCOCC2)c(OCC)cc1NC(=O)c1ccc(OCc2c(C)noc2C)c(OC)c1,i,i,i,i,i
O=[N+]([O-])c1cc(C(F)(F)F)ccc1NC1CCN(Cc2ccccc2)C1 (stereo not given),i,i,i,50*,i
CCCC1=C(C(=O)OCC)C(c2sccc2C)n2ncnc2N1 (stereo not given),i,i,i,i,i
Cc1cc(C)c(C#N)c(SCCN2CCOCC2)n1,i,i,i,i,i
CN(C)c1ccc(C(=S)N2CCN(c3ccc([N+](=O)[O-])cc3)CC2)cc1,i,i,i,19*,i
CN(CC(=O)Nc1ccccc1C(F)(F)F)C(=O)c1ccc(-c2ccc(Cl)cc2)o1,i,i,i,i,i
O=C(c1ccco1)N1CCN(S(=O)(=O)c2ccc(Br)cc2)CC1,i,i,i,i,i
CCc1nc2ccccc2n1Cc1ccccc1OC,i,-5*,i,i,i
CN(C)CCCNC(=S)NCC(c1ccc(Cl)cc1Cl)c1c[nH]c2ccccc12 (stereo not given),i,i,i,12*,i
N#CC1=C(N)C(C#N)(C#N)C(c2cccnc2)C2CCCC=C12 (stereo not given),i,i,i,i,i
CCCN(c1nc(C)cc(OC)n1)S(=O)(=O)c1ccccc1,i,-5*,i,i,i
CC(=O)c1ccc(NC(=O)Nc2cccnc2)cc1,i,i,i,i,i
CCCc1nc(N2CCOCC2)c(C#N)c2c1CCCC2,i,i,i,i,i
Cc1cc(C(=O)CN2C(=O)NC3(CCCc4sccc43)C2=O)c(C)n1-c1ccc(Cl)cc1 (stereo not given),i,i,i,10*,i
Cc1cccn2c(=O)c3cc(C#N)c(=NC(=O)c4ccccc4)n(Cc4ccco4)c3nc12,i,i,i,i,i
O=C1CN=C(Nc2cccc(C(F)(F)F)c2)N1C1CCCC1,i,-6*,i,i,i
CCOC(=O)CC(NC(=O)c1cc2cc(Br)ccc2oc1=O)c1cccc([N+](=O)[O-])c1 (stereo not given),i,i,i,26*,i
Cc1nn(C)cc1S(=O)(=O)NCc1ccccc1Cl,i,i,i,i,i
COc1ccc2c(C)cc(N3CCCCCC3)nc2c1,i,-10*,i,i,i
SMILES,TRPC6 activator,TRPC4 block,TRPC4 agonist,TRPC4 potent,TRPC6 inhibitor
CCn1c(SCC(=O)Nc2cccc(C)c2)nc2ccccc2c1=O,i,i,i,i,i
Cc1ccccc1C(=O)NC1CC2CCC(C1)N2Cc1ccccc1 (stereo not given),i,-5*,i,i,i
CC1Cc2ccccc2N1C(=O)CSc1nc2c(c(=O)n(C)c(=O)n2C)n1Cc1ccccc1 (stereo not given),i,-7*,245*,13*,i
COc1cc(NC(=O)c2cc(CC(C)C)on2)c(OC)cc1Cl,i,i,i,10*,i
CSc1nc(N2CCOCC2)c2c3c(sc2n1)CCCC3,i,-6*,i,i,i
Cc1cc(C(=O)N/N=C\c2cc(C(C)(C)C)ccc2O)n[nH]1,i,-6*,i,i,i
